Assay results gathered from unrelated publications.
Target: Serine/threonine-protein kinase PLK3 (PLK3, Homo sapiens, UniProt Q9H4B4)

| SMILES | read-out | technique | concentration | remaining binding [%] |
| --- | --- | --- | --- | --- |
| C[C@H](NC(=O)c1cnc2n1[C@](C)(Cc1ccc(C#N)cc1)C(=O)N2c1cc(Cl)c(F)c(Cl)c1)C(=O)NC1(c2ccccn2)CC1 | cell-free assay | competition with immobilised ligand | 1 µM | 81 |
| CN(CCCC(F)(F)F)c1nccc(-c2cnn3ncccc23)n1 | binding |  | 1 µM | 100 |
| COc1ncc2cc3ccccc3nc2c1C#N | cell-free assay | competition with immobilised ligand | 5 µM | 69 |
| CN(c1nccc(-c2cnn3ncccc23)n1)C1CC1 | binding |  | 1 µM | 86 |
| CNC(=O)[C@@H]1CC[C@@H](n2c(-c3ccc4cnccc4c3)nc3ccc(C(=O)NCc4cccc(C(N)=O)c4)cc32)C1 | binding | competition with immobilised ligand | 1 µM | 100 |
| O=C(c1ccc(Nc2ncc(Cl)c(-c3cc4ccccc4s3)n2)cc1)N1CCC(N2CCCC2)CC1 | binding | competition with immobilised ligand | 1 µM | 58 |
| N[C@H]1CCN(c2nccc(-c3cnn4ncccc34)n2)C1 | binding |  | 1 µM | 83 |
| COCCOc1nc(-c2ccc(Cl)nc2)nc2c1CN(C(=O)c1ncn3ccccc13)CC2 | cell-free assay | competition with immobilised ligand | 0.1 µM | 100 |
| COc1ccnn2ncc(-c3ccnc(N(C)C)n3)c12 | binding |  | 1 µM | 75 |
| CC(=O)N1CCC(c2ccc(C(=O)NC3=NCCN3)cc2C(F)(F)F)CC1 | cell-free assay | competition with immobilised ligand | 1 µM | 78 |
| O=C(NCC1CCOCC1)c1n[nH]cc1NC(=O)c1c(F)cccc1F | binding | competition with immobilised ligand | 1 µM | 89 |
| CCOCCn1cc(C(=O)Nc2ccc(-n3nc(-c4cccnc4)cc3C(F)(F)F)cn2)ccc1=O | cell-free assay | competition with immobilised ligand | 1 µM | 84 |
| Cc1cnc(Nc2ccc(C(=O)N3CCC(N4CCCC4)CC3)cc2)nc1-c1cc2ccccc2s1 | binding | competition with immobilised ligand | 1 µM | 42 |
| CN(C)c1ncnc(-c2ccc3nc(Nc4cc(CN5CCN(C(=O)CC(F)(F)F)CC5)ccn4)[nH]c3c2)c1Cl | cell-free assay | competition with immobilised ligand | 1 µM | 100 |
| C[C@@H]1CN(c2ccc3ncc(-c4ccc5[nH]nc(C6CC6)c5c4)n3n2)C[C@H](C)O1 | binding | competition with immobilised ligand | 0.5 µM | 98 |
| C=CC(=O)N1CCC(C(=O)NCC(=O)N2CCN(c3nc(-c4cnc(N)nc4C(F)F)nc(N4CCOCC4)n3)CC2)CC1 | binding | competition with immobilised ligand | 1 µM | 58 |
